CCR6 antagonist: CCR6 receptor antagonists, primary screen, cell-based, CHO-K1, luminescence, beta-arrestin, uHTS; C-C chemokine receptor type 6 (Homo sapiens), P51684; CHO-K1 CCR6 PathHunter beta-arrestin, CCL20-stimulated; inhibition, % at 20 µM; actives 0.49% (n = 340,000); AID 493098, 2011;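 active = compounds whose inhibition of the agonist-driven luminescence signal at 20 µM reaches about 50%, limit read from the data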;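 note: cells stimulated with CCL20 at 14 nM final; plate controls were DMSO with CCL20 for no effect and DMSO without agonist for full effect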
CXCR6 block: CXCR6 receptor inhibitors, primary screen, cell-based, beta-arrestin, luminescence, CHO-K1 PathHunter, 1536-well | actives 0.36% (n = 360,000) | AID 602244, 2012 | C-X-C chemokine receptor type 6 (Homo sapiens), O00574 | inhibition, % at 20 µM; in the data active = inhibition above about 34%, passing the limit was not always enough;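 note: antagonist mode with CXCL16 agonist at 10 nM final; 0% = 10 nM CXCL16 with DMSO and 100% = unstimulated wells without agonist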
APJ antag: antagonists of human apelin receptor APJ, primary screen, CHO-K1 cells, beta-arrestin complementation, luminescence. actives 0.32% (n = 330,000). AID 2521, 2010. P35414. inhibition, % at 20 µM;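 active = inhibition above about 40% at 20 µM, limit read from the data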;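 note: cells challenged with 10 nM apelin-13 agonist together with compound; plate controls were apelin-13 plus DMSO wells for no effect and DMSO wells lacking apelin-13 for full effect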
EBI2 block: EBI2 receptor antagonists, beta-arrestin recruitment, primary screen, cell-based, luminescence, 7a,25-OHC stimulation, uHTS. G-protein coupled receptor 183 (Homo sapiens), P32249. 7a,25-OHC stimulated. inhibition, % at 5 µM. actives 0.81% (n = 360,000). AID 651636, 2012; in the data active = inhibition above about 38%;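 note: enzyme fragment complementation signal reports receptor beta-arrestin coupling in cells; 0% = agonist plus DMSO wells and 100% = wells without agonist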
Target sequence (P32249 whole entry, looked up, the tested form may be a part): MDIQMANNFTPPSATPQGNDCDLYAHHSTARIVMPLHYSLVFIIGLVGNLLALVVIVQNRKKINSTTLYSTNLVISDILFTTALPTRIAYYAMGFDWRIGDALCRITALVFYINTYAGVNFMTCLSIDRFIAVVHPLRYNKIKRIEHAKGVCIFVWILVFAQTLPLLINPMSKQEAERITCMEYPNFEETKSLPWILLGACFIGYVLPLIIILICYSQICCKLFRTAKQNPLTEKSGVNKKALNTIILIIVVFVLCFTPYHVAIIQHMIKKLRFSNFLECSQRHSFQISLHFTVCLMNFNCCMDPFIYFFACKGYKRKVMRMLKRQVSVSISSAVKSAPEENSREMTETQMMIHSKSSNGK
APJ ag: agonists of human apelin receptor APJ, primary screen, CHO-K1 cells, PathHunter beta-arrestin, luminescence | AID 2520, 2010 | actives 0.11% (n = 330,000) | P35414 | activation, % at 20 µM | 0% DMSO wells, 100% apelin;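 active = activation more than six SD over the plate average, tested at 20 µM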;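 note: 0% = DMSO alone and 100% = apelin-13 at 10 nM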
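Assay system – PathHunter CHO-K1 APJ (AGTRL-1) beta-arrestin reporter cells · Compound – one dose, 20 µM compound, 1% DMSO · Timing – compound 90 min 25 °C, reagent 1 h · Measured by – luminescence from split beta-galactosidase complementation, Galacton Star/Emerald II substrate · Measure – beta-arrestin recruitment to APJ as agonist activity, luminescent signal · Benchmarks – DMSO vs Apelin-13 10 nM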
EBI2 antag conf: EBI2 antagonist hit retest, beta-arrestin, confirmation, cell-based, single concentration, luminescence, 7a,25-OHC stimulation. shares compounds with EBI2 block. 7a,25-OHC antagonism. inhibition, % at 5 µM. actives 29% (n = 2,400);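 active = inhibition of at least 50%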
EBI2 agonist: EBI2 agonist activity of antagonist hits, confirmation, counter-screen for EBI2 antagonist project, cell-based, single concentration, agonist mode, luminescence | shares compounds with EBI2 block | activation, % at 5 µM | EBI2-expressing cells, 60 min; 0% vehicle, 100% 7α,25-dihydroxycholesterol control | 2,400 tested, under 10 active;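 active = activation of at least 50%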
bGal counter: E. coli beta-galactosidase enzyme inhibition, confirmation, counter-screen for EBI2 antagonist project, biochemical, luminescence, single concentration. shares compounds with EBI2 block. actives 1% (n = 2,400). inhibition, % at 5 µM. AID 652176, 2013. purified beta-galactosidase, luminescent Galacton Star, 15 min;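 active = replicate-average signal at least 3 plate SD below neutral wells, shown as high inhibition, flagging enzyme-inhibiting false positives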;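 note: 0% = DMSO wells with enzyme and 100% = wells lacking enzyme; higher means stronger loss of beta-gal luminescence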
An asterisk follows results filed as active. The list is not random: actives were taken first. Their share in the collection is about 1.5%.

CCOc1ccc(CCNC(=O)c2ccc(CS(=O)Cc3ccc(Cl)cc3)o2)cc1 (configuration not stated) was read as CCR6 antagonist 16.9, CXCR6 block -2.9, APJ antag 10.1, EBI2 block 46.2*, APJ ag 0.0, EBI2 antag conf 28.2, EBI2 agonist 1.3 and bGal counter 1.6.
For OC1CCN(c2c3c(nc4cc(-c5ccc(Cl)cc5)nn24)CCC3)CC1 the results were CCR6 antagonist -3.1, CXCR6 block 9.5, APJ antag -5.7, EBI2 block 43.9*, APJ ag 6.8, EBI2 antag conf 40.2, EBI2 agonist 0.7 and bGal counter 1.2.
`Cc1cccc(Nc2nc(N3CCCC3)nc(N3CCCC3)n2)c1` gave CCR6 antagonist -7.0, CXCR6 block -8.1, APJ antag 11.9, EBI2 block 41.5*, APJ ag -4.4, EBI2 antag conf 7.0, EBI2 agonist -1.4 and bGal counter -8.9.
Screening Cc1ccc(N2CC(C(=O)Nc3cc(C)ccc3F)CC2=O)cc1 (configuration not stated) returned CCR6 antagonist 8.1, CXCR6 block 2.2, APJ antag -3.2, EBI2 block 53.0*, APJ ag -4.3, EBI2 antag conf 40.9, EBI2 agonist 1.3 and bGal counter 1.3.
Screening O=C1O[C@@H](c2ccccc2)C[C@@H](O)C(=O)CCCCc2ccccc21 returned CXCR6 block 0.0 and EBI2 block -7.5.
CCCCn1c(Nc2ccccc2)nc2ccccc21 was read as CCR6 antagonist 1.6, CXCR6 block -4.2, APJ antag 12.7, EBI2 block -8.7 and APJ ag -0.3.
Screening Cc1ccc(NC(=O)c2ccc(Cl)c(S(=O)(=O)Nc3c(C)n(C)n(-c4ccccc4)c3=O)c2)cc1Cl returned CCR6 antagonist 4.7, CXCR6 block 8.8, APJ antag -25.8, EBI2 block 18.0 and APJ ag -11.6.
For O=C(c1cccc(C(=O)N2CCC(O)(c3ccccc3)CC2)c1)N1CCC(O)(c2ccccc2)CC1 the results were CCR6 antagonist 1.2, CXCR6 block -2.2, APJ antag -10.1, EBI2 block -8.9 and APJ ag -3.1.
Screening Cc1oc(-c2ccc(Cl)cc2)cc1C(=O)NC1CCN(Cc2ccccc2)CC1 returned CCR6 antagonist 2.0, CXCR6 block -2.4, APJ antag 12.2, EBI2 block 41.0*, APJ ag -3.4, EBI2 antag conf 17.5, EBI2 agonist -0.9 and bGal counter -13.1.
For CCOc1ccc(NC(=S)Nc2cc(OC)c(Cl)cc2OC)cc1 the results were CCR6 antagonist 13.4, CXCR6 block 4.9, APJ antag 9.1, EBI2 block 65.0*, APJ ag -2.5, EBI2 antag conf 18.7, EBI2 agonist -1.8 and bGal counter -4.2.
For CCc1ccccc1NC(=O)CN1CCN(C(=O)C2CCN(C(=O)/C=C/c3ccccc3)CC2)CC1 the results were CCR6 antagonist 7.1, CXCR6 block -0.6, APJ antag 6.0, EBI2 block 76.9*, APJ ag -0.1, EBI2 antag conf 52.5*, EBI2 agonist 1.2 and bGal counter 1.3.
`O=C(Nc1ccc(Cl)c(Cl)c1)N[C@@H]1CC[C@@H](CCn2cc(C3CCCCC3)nn2)O[C@@H]1CO` gave EBI2 block 2.8.
For CC(C)(C)OC(=O)C[C@H]1C/C=C\C[C@@H](CC(=O)N(CCO)Cc2ccccc2)C(=O)N[C@@H](Cc2ccccc2)COC1=O the results were CCR6 antagonist 15.6, CXCR6 block 6.6, APJ antag 10.3, EBI2 block -7.4 and APJ ag 1.2.
`CCOC(=O)[C@]12CCCC=C1N(Cc1ccc(Cl)cc1Cl)C(=O)[C@H](CC(=O)NCCc1ccccc1OC)C2` gave CXCR6 block 14.9 and EBI2 block 15.7.
Screening COC(=O)C1(C(=O)OC)c2cc3c(cc2CN(S(=O)(=O)c2ccc(C)cc2)C1CC(C)=O)OCO3 (configuration not stated) returned EBI2 block -4.5.
For Cn1cnc([N+](=O)[O-])c1NC(C)(C)C the results were CCR6 antagonist -3.8, CXCR6 block 0.7, APJ antag 12.7, EBI2 block -3.6 and APJ ag -4.4.
O=C(CCC(=O)Nc1cccc(Cl)c1)N/N=C/c1cc([N+](=O)[O-])ccc1O was read as CCR6 antagonist 38.5, CXCR6 block 16.2, APJ antag 26.6, EBI2 block -5.6 and APJ ag -7.1.
CC(C)CN1CCC1(C)C(=O)Nc1cccc(C#N)c1 (configuration not stated) was read as CXCR6 block 1.6 and EBI2 block -0.6.
`CC1=CC(C)(C)Nc2ccc(OS(=O)(=O)c3ccc(C)cc3)cc21` gave CCR6 antagonist 11.2, CXCR6 block -1.8, APJ antag -3.5, EBI2 block 42.3*, APJ ag 7.4, EBI2 antag conf 13.5, EBI2 agonist -0.3 and bGal counter 2.1.
Screening Cc1ccc(S(=O)(=O)N2CC3C(=O)C[C@@H](c4ccccc4)N(S(=O)(=O)c4ccccc4Cl)C3CC2c2ccccc2)cc1 (some centres not stated) returned EBI2 block 15.2.
For COc1ccc(N2C(=O)CSC2c2ccccc2)cc1 (configuration not stated) the results were CCR6 antagonist 7.0, CXCR6 block -10.2, APJ antag 16.0, EBI2 block 3.2 and APJ ag -3.6.
For O=C(CSc1nc(Nc2ccccc2)nc(N2CCOCC2)n1)Nc1ccc(Br)cc1F the results were CCR6 antagonist -3.7, CXCR6 block -1.4, APJ antag -23.2, EBI2 block 46.1*, APJ ag 9.5, EBI2 antag conf -2.2, EBI2 agonist -0.8 and bGal counter -11.9.
Screening CC(C)c1nnc(NC(=O)c2nc(S(=O)(=O)Cc3ccccc3F)ncc2Cl)s1 returned CCR6 antagonist -5.3, APJ antag -3.7 and APJ ag -0.5.

Source: PubChem BioAssay
